Test results from ChEMBL document CHEMBL1129953, “Heteroaromatic analogs of 1-[2-(diphenylmethoxy)ethyl]- and 1-[2-[bis(4-fluorophenyl)methoxy]ethyl]-4-(3-phenylpropyl)piperazines (GBR 12935 and GBR 12909) as high-affinity dopamine reuptake inhibitors” (J Med Chem, 1997).

Assays:
[1] = molecular target: T1, Monoamine transporters; serotonin & dopamine (Rattus norvegicus) (UniProt P31652+P23977); experiment: Ratio of binding affinity on SERT with respect to DA; type: protein assay
[2] = molecular target: Sodium-dependent dopamine transporter (Rattus norvegicus) (UniProt P23977); experiment: Ratio of reuptake inhibition on DA with respect to binding affinity of DA; type: functional
[3] = molecular target: T2, Sodium-dependent serotonin transporter (Rattus norvegicus, UniProt P31652); experiment: Binding affinity at the serotonin transporter using [125I]RTI-55 in rat caudate membranes.; type: cell membranes
In short: (§1)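 Triplicate incubation 18–24 h at 4 °C, then filtration over PEI-presoaked GF/B filters. Eight-point inhibition curves (90–10% of control) give the IC50.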

[4] = molecular target: T1, Monoamine transporters; serotonin & dopamine (Rattus norvegicus); experiment: Ratio of reuptake inhibition of 5-HT with respect to DA; type: functional
[5] = molecular target: T3, Sodium-dependent dopamine transporter (Rattus norvegicus, UniProt P23977); experiment: Reuptake inhibition at the dopamine transporter labeled with radioligand [3H]dopamine on synaptosomes obtained from rat caudate.; type: functional, subcellular, Brain
In short: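 Rat caudate synaptosomes (10% sucrose homogenate, 1000g supernatant). [3H]DA at 5 nM final in Krebs-phosphate buffer pH 7.4 with ascorbic acid and 50 μM pargyline. Incubated 15 min at 25 °C. Nonspecific uptake defined with 1 μM GBR 12909. Filtered over GF/B filters and counted. IC50 reported.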

[6] = molecular target: T3, Sodium-dependent dopamine transporter; experiment: Binding affinity at the dopamine transporter using [125I]RTI-55 in rat caudate membranes.; type: cell membranes
In short: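 [125I]RTI-55 at 0.01 nM (SA 2200 Ci/mmol). […] Incubated in triplicate 18–24 h at 4 °C to equilibrium. Filtered over PEI-presoaked GF/B filters. Eight-point inhibition curves spanning 90% to 10% of control. IC50 reported.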

[7] = molecular target: T3, Sodium-dependent dopamine transporter; experiment: Reuptake inhibition was determined at the dopamine transporter labeled with radioligand [3H]dopamine in nonstandard conditions on brain membranes obtained from rat; type: functional, Membrane
In short: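 Synaptosomes preincubated with drug 60 min at 25 °C in Krebs-phosphate buffer with 1 mg/mL BSA. 5 nM [3H]DA then added for 20 min at 25 °C. Nonspecific uptake defined with 1 μM GBR 12909. Stopped by filtration. Mean ± SD of three independent experiments.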

[8] = molecular target: T3, Sodium-dependent dopamine transporter; experiment: Binding affinity was determined at the dopamine transporter labeled with radioligand [125 I] RTI-55 in nonstandard conditions
In short: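 Run on rat caudate synaptosomes in Krebs-phosphate buffer with 1 mg/mL BSA. Drug preincubated 60 min at 25 °C, then 10 pM [125I]RTI-55 added for 20 min at 25 °C. Filtered over PEI-presoaked GF/B filters. Nonspecific binding defined with 1 μM GBR 12909. Mean ± SD of three independent experiments.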

[9] = molecular target: T2, Sodium-dependent serotonin transporter; experiment: Binding affinity was determined at the Serotonin transporter labeled with radioligand [125 I] RTI-55; in short: as §1
[10] = molecular target: T3, Sodium-dependent dopamine transporter; experiment: Binding affinity was determined at the dopamine transporter labeled with radioligand [125 I] RTI-55
In short: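 Incubated in triplicate 18–24 h at 4 °C to equilibrium. Filtered over PEI-presoaked GF/B filters. Eight-point inhibition curves spanning 90% to 10% of control. IC50 reported.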

[11] = Sigma receptor binding was determined by labeling with radioligand [3H](+)-pentazocine on frozen membranes obtained from frozen guinea pig brain

T2 sequence (P31652 whole entry): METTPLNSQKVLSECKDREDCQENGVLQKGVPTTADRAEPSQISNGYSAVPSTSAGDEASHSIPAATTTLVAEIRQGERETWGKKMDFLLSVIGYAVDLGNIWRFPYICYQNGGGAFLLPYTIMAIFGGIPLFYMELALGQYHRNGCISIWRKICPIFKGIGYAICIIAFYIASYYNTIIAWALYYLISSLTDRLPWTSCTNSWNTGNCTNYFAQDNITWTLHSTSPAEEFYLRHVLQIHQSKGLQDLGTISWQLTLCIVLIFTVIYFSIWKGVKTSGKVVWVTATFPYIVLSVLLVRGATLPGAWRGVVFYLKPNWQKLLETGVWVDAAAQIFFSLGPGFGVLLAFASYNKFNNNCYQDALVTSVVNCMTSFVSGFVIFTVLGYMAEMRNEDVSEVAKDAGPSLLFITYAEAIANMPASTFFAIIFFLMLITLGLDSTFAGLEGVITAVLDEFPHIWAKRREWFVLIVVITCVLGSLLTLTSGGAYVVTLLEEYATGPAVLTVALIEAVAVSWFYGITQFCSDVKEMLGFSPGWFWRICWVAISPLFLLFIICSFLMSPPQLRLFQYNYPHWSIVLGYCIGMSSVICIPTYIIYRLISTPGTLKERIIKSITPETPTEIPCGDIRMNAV
Sodium-dependent dopamine transporter (Rattus norvegicus), sequence (P23977 whole entry): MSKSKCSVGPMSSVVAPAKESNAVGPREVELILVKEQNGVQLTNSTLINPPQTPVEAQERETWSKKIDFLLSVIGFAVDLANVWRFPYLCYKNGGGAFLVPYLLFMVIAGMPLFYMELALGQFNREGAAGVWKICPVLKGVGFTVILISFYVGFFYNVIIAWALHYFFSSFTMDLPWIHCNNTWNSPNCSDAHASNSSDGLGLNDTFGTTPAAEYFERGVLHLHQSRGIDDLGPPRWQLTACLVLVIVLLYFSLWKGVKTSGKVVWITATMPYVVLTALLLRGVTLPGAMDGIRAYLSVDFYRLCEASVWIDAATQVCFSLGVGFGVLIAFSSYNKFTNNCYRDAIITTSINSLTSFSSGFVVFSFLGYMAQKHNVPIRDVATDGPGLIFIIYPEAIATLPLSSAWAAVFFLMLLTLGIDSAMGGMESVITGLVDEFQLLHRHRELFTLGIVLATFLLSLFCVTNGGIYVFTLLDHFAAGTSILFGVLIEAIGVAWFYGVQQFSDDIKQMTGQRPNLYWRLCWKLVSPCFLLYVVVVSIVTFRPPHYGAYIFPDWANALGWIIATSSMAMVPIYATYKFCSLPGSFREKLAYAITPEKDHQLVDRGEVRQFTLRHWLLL
T3 sequence (P23977 whole entry): as above
T1 sequence (P23977 whole entry, looked up): as the sequence (P23977 whole entry) above
T1 sequence (P31652 whole entry, looked up): as the sequence (P31652 whole entry) above

Row | SMILES | Ratio [1] | Ratio [2] | IC50 [3] [nM] | Ratio [4] | IC50 [5] [nM] | IC50 [6] [nM] | IC50 [7] [nM] | IC50 [8] [nM] | IC50 [9] [nM] | IC50 [10] [nM] | IC50 [11] [nM]
1 | Fc1ccc(C(OCCN2CCN(Cc3cnc4ccccc4c3)CC2)c2ccc(F)cc2)cc1 | 30 | 4.6 | 485 | 12 | 74 | 16 | – | – | – | – | –
2 | c1ccc(C(OCCN2CCN(Cc3nc4ccccc4[nH]3)CC2)c2ccccc2)cc1 | 41 | 0.8 | 1880 | 110 | 37 | 46 | – | – | – | – | –
3 | Fc1ccc(C(OCCN2CCN(Cc3cc4ccccc4[nH]3)CC2)c2ccc(F)cc2)cc1 | 163 | 18.6 | 119 | 39 | 13 | 0.7 | 1.86 | 2.94 | – | – | –
4 | c1ccc(C(OCCN2CCN(CCCc3nc4ccccc4[nH]3)CC2)c2ccccc2)cc1 | 13 | 0.7 | 309 | 39 | 17 | 23 | – | – | – | – | –
5 | Fc1ccc(C(OCCN2CCN(Cc3ccc4ccccc4n3)CC2)c2ccc(F)cc2)cc1 | < 1 | 1.9 | 51 | 3 | 106 | 56 | – | – | – | – | –
6 | Fc1ccc(C(OCCN2CCN(Cc3cc4ccccc4s3)CC2)c2ccc(F)cc2)cc1 | 121 | 8.3 | 495 | 36 | 34 | 4.1 | – | – | – | – | –
7 | Fc1ccc(C(OCCN2CCN(CCCc3cccnc3)CC2)c2ccc(F)cc2)cc1 | 175 | 1.3 | – | 321 | 20 | – | – | – | 2800 | 16 | –
8 | Fc1ccc(C(OCCN2CCN(C/C=C/c3ccco3)CC2)c2ccc(F)cc2)cc1 | 62 | 4 | – | 61 | 7.2 | – | – | – | 109 | – | –
9 | Fc1ccc(C(OCCN2CCN(CCCc3nc4ccccc4[nH]3)CC2)c2ccc(F)cc2)cc1 | 11 | 3.2 | 28 | 9 | 8.1 | 2.5 | – | – | – | – | –
10 | Fc1ccc(C(OCCN2CCN(Cc3cc4ccccc4o3)CC2)c2ccc(F)cc2)cc1 | 45 | 2.9 | 286 | 41 | 18.6 | 6.4 | 12.3 | 17.8 | – | – | –
11 | c1ccc(C(OCCN2CCN(CCCc3ccco3)CC2)c2ccccc2)cc1 | 234 | 1.3 | 1520 | 300 | 8.5 | 6.5 | – | – | – | – | –
12 | Fc1ccc(C(OCCN2CCN(Cc3nc4ccccc4[nH]3)CC2)c2ccc(F)cc2)cc1 | 17 | 1.3 | 256 | 40 | 20 | 15 | – | – | – | – | –
13 | c1ccc(C(OCCN2CCN(Cc3cccc4ccccc34)CC2)c2ccccc2)cc1 | 3 | 3.6 | 336 | < 1 | 406 | 114 | – | – | – | – | –
14 | c1ccc(C(OCCN2CCN(Cc3cc4ccccc4s3)CC2)c2ccccc2)cc1 | 131 | 1.1 | 2420 | 184 | 19 | 18 | – | – | – | – | –
15 | c1ccc(C(OCCN2CCN(CCCc3cccs3)CC2)c2ccccc2)cc1 | 162 | 1.9 | 842 | 205 | 9.7 | 5.2 | – | – | – | – | –
16 | c1ccc(C(OCCN2CCN(Cc3cnc4ccccc4c3)CC2)c2ccccc2)cc1 | 16 | 1.5 | 1160 | 27 | 111 | 72 | – | – | – | – | –

Row | SMILES | Ratio [1] | Ratio [2] | IC50 [3] [nM] | Ratio [4] | IC50 [5] [nM] | IC50 [6] [nM] | IC50 [7] [nM] | IC50 [8] [nM] | IC50 [9] [nM] | IC50 [10] [nM] | IC50 [11] [nM]
17 | Fc1ccc(C(OCCN2CCN(CCCc3cccs3)CC2)c2ccc(F)cc2)cc1 | 32 | 1.8 | – | 55 | 6.1 | – | – | – | 105 | 3.3 | –
18 | Fc1ccc(C(OCCN2CCN(C/C=C/c3cccs3)CC2)c2ccc(F)cc2)cc1 | 40 | 5.9 | – | 29 | 13 | – | – | – | 88 | 2.2 | –
19 | C(=C\c1ccco1)/CN1CCN(CCOC(c2ccccc2)c2ccccc2)CC1 | 367 | 1.9 | 1840 | 281 | 9.6 | 5 | – | – | – | – | –
20 | Fc1ccc(C(OCCN2CCN(C/C=C/c3cccnc3)CC2)c2ccc(F)cc2)cc1 | 25 | 1.1 | – | 46 | 14.5 | – | – | – | 334 | 13.6 | –
21 | Fc1ccc(C(OCCN2CCN(Cc3cccc4ccccc34)CC2)c2ccc(F)cc2)cc1 | 8 | 10.1 | 243 | < 1 | 312 | 31 | – | – | – | – | –
22 | c1ccc(C(OCCN2CCN(Cc3ccc4ccccc4n3)CC2)c2ccccc2)cc1 | 10 | 1 | 1990 | 21 | 192 | 199 | – | – | – | – | –
23 | c1ccc(C(OCCN2CCN(Cc3cc4ccccc4[nH]3)CC2)c2ccccc2)cc1 | 619 | 8 | 668 | 241 | 8.8 | 1.1 | 2.62 | 2.19 | – | – | –
24 | Fc1ccc(C(OCCN2CCN(Cc3ccc4ncccc4c3)CC2)c2ccc(F)cc2)cc1 | 9 | 1.2 | 551 | – | – | 62 | – | – | – | – | –
25 | C(=C\c1cccnc1)/CN1CCN(CCOC(c2ccccc2)c2ccccc2)CC1 | 61 | 1.5 | 2760 | 57 | 64 | 44 | – | – | – | – | –
26 | Fc1ccc(C(OCCN2CCN(Cc3ccc4ccccc4c3)CC2)c2ccc(F)cc2)cc1 | 39 | 3.8 | 312 | 20 | 30 | 8 | – | – | – | – | –
27 | Fc1ccc(C(OCCN2CCN(CCCc3ccco3)CC2)c2ccc(F)cc2)cc1 | 35 | 1.3 | – | 52 | 7.9 | – | – | – | 204 | 5.9 | –
28 | c1ccc(C(OCCN2CCN(CCCc3cccnc3)CC2)c2ccccc2)cc1 | 31 | 0.9 | 2420 | 53 | 70 | 78 | – | – | – | – | –
29 | c1ccc(CCCN2CCN(CCOC(c3ccccc3)c3ccccc3)CC2)cc1 | – | – | – | – | – | – | – | – | – | – | 17
30 | C(=C\c1cccs1)/CN1CCN(CCOC(c2ccccc2)c2ccccc2)CC1 | 184 | 1.6 | 1170 | 200 | 10 | 6.4 | – | – | – | – | –
31 | c1ccc(C(OCCN2CCN(Cc3cc4ccccc4o3)CC2)c2ccccc2)cc1 | 110 | 1.3 | 1890 | 136 | 22 | 17 | 31 | 43.6 | – | – | –
32 | c1ccc(C(OCCN2CCN(Cc3ccc4ncccc4c3)CC2)c2ccccc2)cc1 | 4 | 0.7 | 845 | 12 | 140 | 190 | – | – | – | – | –
